≈ marks a conversion by molar mass, not a printed value. Residues, ends and D or L forms follow the SMILES beside them. *: point of attachment. βNA = c1ccc2cc(N*)ccc2c1
Columns and labels:
Assay type in all cases: functional
[1] = system: Pseudomonas aeruginosa; assay: Antimicrobial activity against Pseudomonas aeruginosa PA124 after 18 hrs by rapid INT colorimetric assay in presence of efflux pump inhibitor phenylalanine arginine; conditions: PA124, 18 h
[2] = system: Klebsiella aerogenes; assay: Antimicrobial activity against Enterobacter aerogenes EA3 after 18 hrs by rapid INT colorimetric assay; conditions: EA3, 18 h
In short: (§1)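 Strains precultured overnight on Mueller-Hinton agar. Sample dissolved in DMSO-MHB, twofold serial dilutions in MHB, inoculum 1.5 × 10^6 CFU/ml; final DMSO below 2.5%. Incubated 37°C 18 h, then 0.2 mg/ml INT added, 30 min at 37°C. MIC = lowest concentration preventing yellow-to-pink change (complete growth inhibition). DMSO-only wells as negative control.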

[3] = system: Klebsiella aerogenes; assay: Antimicrobial activity against Enterobacter aerogenes EA5 after 18 hrs by rapid INT colorimetric assay in presence of efflux pump inhibitor phenylalanine arginine; conditions: EA5, 18 h
[4] = system: Escherichia coli; assay: Antimicrobial activity against tetracycline-resistant Escherichia coli AG102 after 18 hrs by rapid INT colorimetric assay in presence of efflux pump inhibitor phenylalanine arginine; conditions: AG102, 18 h
In short: (§2)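 Broth microdilution MIC in Mueller-Hinton broth with PAßN at a final 20 μg/ml throughout. Twofold dilutions of sample from DMSO-MHB stock; inoculum 1.5 × 10^6 CFU/ml; 18 h at 37°C, final DMSO <2.5%. Growth read by INT (0.2 mg/ml, 30 min, 37°C). MIC taken as lowest concentration with no pink colour.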

[5] = system: Klebsiella aerogenes; assay: Antimicrobial activity against Enterobacter aerogenes EA298 after 18 hrs by rapid INT colorimetric assay in presence of efflux pump inhibitor phenylalanine arginine; conditions: EA298, 18 h
[6] = system: Escherichia coli; assay: Antimicrobial activity against Escherichia coli AG100 after 18 hrs by rapid INT colorimetric assay in presence of efflux pump inhibitor phenylalanine arginine; conditions: AG100, 18 h
[7] = system: Klebsiella aerogenes; assay: Antimicrobial activity against Enterobacter aerogenes EA289 after 18 hrs by rapid INT colorimetric assay; conditions: EA289, 18 h; in short: as §1
[8] = system: Escherichia coli; assay: Antimicrobial activity against Escherichia coli AG100A after 18 hrs by rapid INT colorimetric assay
In short: (§3)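 Strains precultured overnight on Mueller-Hinton agar. Samples dissolved in DMSO-MHB, serially diluted twofold in MHB, inoculum 1.5 × 10^6 CFU/ml in MHB added; 37°C, 18 h; final DMSO <2.5%. 0.2 mg/ml INT then added, 30 min at 37°C. MIC = lowest concentration preventing yellow-to-pink reduction, i.e. complete growth inhibition.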

[9] = system: Enterobacter cloacae; assay: Antimicrobial activity against Enterobacter cloacae Ec1194 after 18 hrs by rapid INT colorimetric assay; conditions: Ec1194, 18 h; in short: as §1
[10] = system: Klebsiella aerogenes; assay: Antimicrobial activity against Enterobacter aerogenes EA-CM64 after 18 hrs by rapid INT colorimetric assay; conditions: EA-CM64, 18 h; in short: as §3
[11] = system: Klebsiella aerogenes; assay: Antimicrobial activity against Enterobacter aerogenes EA27 after 18 hrs by rapid INT colorimetric assay; conditions: EA27, 18 h; in short: as §1
[12] = system: Klebsiella aerogenes; assay: Antimicrobial activity against Enterobacter aerogenes EA298 after 18 hrs by rapid INT colorimetric assay; conditions: EA298, 18 h; in short: as §3
[13] = system: Klebsiella pneumoniae; assay: Antimicrobial activity against Klebsiella pneumoniae ATCC 11296 after 18 hrs by rapid INT colorimetric assay; conditions: ATCC 11296, 18 h; in short: as §3
[14] = system: Klebsiella pneumoniae; assay: Antimicrobial activity against Klebsiella pneumoniae KP55 after 18 hrs by rapid INT colorimetric assay; conditions: KP55, 18 h; in short: as §1
[15] = system: Klebsiella aerogenes; assay: Antimicrobial activity against Enterobacter aerogenes ATCC 13048 after 18 hrs by rapid INT colorimetric assay; conditions: ATCC 13048, 18 h; in short: as §1
[16] = system: Enterobacter cloacae; assay: Antimicrobial activity against Enterobacter cloacae Ec07769 after 18 hrs by rapid INT colorimetric assay in presence of efflux pump inhibitor phenylalanine arginine; conditions: Ec07769, 18 h
[17] = system: Escherichia coli; assay: Antimicrobial activity against tetracycline-resistant Escherichia coli AG100A after 18 hrs by rapid INT colorimetric assay; in short: as §3
[18] = system: Klebsiella pneumoniae; assay: Antimicrobial activity against Klebsiella pneumoniae ATCC 11296 after 18 hrs by rapid INT colorimetric assay in presence of efflux pump inhibitor phenylalanine arginine; conditions: ATCC 11296, 18 h
[19] = system: Escherichia coli; assay: Antimicrobial activity against Escherichia coli ATCC 10536 after 18 hrs by rapid INT colorimetric assay; conditions: ATCC 10536, 18 h; in short: as §1
[20] = system: Klebsiella pneumoniae; assay: Antimicrobial activity against Klebsiella pneumoniae KP63 after 18 hrs by rapid INT colorimetric assay in presence of efflux pump inhibitor phenylalanine arginine; conditions: KP63, 18 h
[21] = system: Klebsiella aerogenes; assay: Antimicrobial activity against Enterobacter aerogenes EA5 after 18 hrs by rapid INT colorimetric assay; conditions: EA5, 18 h; in short: as §1
[22] = system: Klebsiella aerogenes; assay: Antimicrobial activity against Enterobacter aerogenes EA289 after 18 hrs by rapid INT colorimetric assay in presence of efflux pump inhibitor phenylalanine arginine; conditions: EA289, 18 h
[23] = system: Klebsiella pneumoniae; assay: Antimicrobial activity against Klebsiella pneumoniae KP55 after 18 hrs by rapid INT colorimetric assay in presence of efflux pump inhibitor phenylalanine arginine; conditions: KP55, 18 h
[24] = system: Escherichia coli; assay: Antimicrobial activity against Escherichia coli ATCC 8739 after 18 hrs by rapid INT colorimetric assay in presence of efflux pump inhibitor phenylalanine arginine; conditions: ATCC 8739, 18 h; in short: as §2
[25] = system: Escherichia coli; assay: Antimicrobial activity against Escherichia coli ATCC 8739 after 18 hrs by rapid INT colorimetric assay; conditions: ATCC 8739, 18 h; in short: as §3
[26] = system: Klebsiella aerogenes; assay: Antimicrobial activity against Enterobacter aerogenes EA294 after 18 hrs by rapid INT colorimetric assay in presence of efflux pump inhibitor phenylalanine arginine; conditions: EA294, 18 h
[27] = system: Enterobacter cloacae; assay: Antimicrobial activity against Enterobacter cloacae Ec07769 after 18 hrs by rapid INT colorimetric assay; conditions: Ec07769, 18 h; in short: as §1
[28] = system: Enterobacter cloacae; assay: Antimicrobial activity against Enterobacter cloacae Ec1194 after 18 hrs by rapid INT colorimetric assay in presence of efflux pump inhibitor phenylalanine arginine; conditions: Ec1194, 18 h; in short: as §2
[29] = system: Pseudomonas aeruginosa; assay: Antimicrobial activity against Pseudomonas aeruginosa PA124 after 18 hrs by rapid INT colorimetric assay; conditions: PA124, 18 h; in short: as §3
[30] = system: Escherichia coli; assay: Antimicrobial activity against Escherichia coli AG100 after 18 hrs by rapid INT colorimetric assay; conditions: AG100, 18 h; in short: as §3
[31] = system: Klebsiella aerogenes; assay: Antimicrobial activity against Enterobacter aerogenes ATCC 13048 after 18 hrs by rapid INT colorimetric assay in presence of efflux pump inhibitor phenylalanine arginine; conditions: ATCC 13048, 18 h
[32] = system: Klebsiella aerogenes; assay: Antimicrobial activity against Enterobacter aerogenes EA294 after 18 hrs by rapid INT colorimetric assay; conditions: EA294, 18 h; in short: as §3
[33] = system: Klebsiella aerogenes; assay: Antimicrobial activity against Enterobacter aerogenes EA-CM64 after 18 hrs by rapid INT colorimetric assay in presence of efflux pump inhibitor phenylalanine arginine; conditions: EA-CM64, 18 h
[34] = system: Klebsiella aerogenes; assay: Antimicrobial activity against Enterobacter aerogenes EA3 after 18 hrs by rapid INT colorimetric assay in presence of efflux pump inhibitor phenylalanine arginine; conditions: EA3, 18 h
[35] = system: Pseudomonas aeruginosa; assay: Antimicrobial activity against Pseudomonas aeruginosa PAO1 after 18 hrs by rapid INT colorimetric assay; conditions: PAO1, 18 h; in short: as §3
[36] = system: Escherichia coli; assay: Antimicrobial activity against Escherichia coli ATCC 10536 after 18 hrs by rapid INT colorimetric assay in presence of efflux pump inhibitor phenylalanine arginine beta-naphthylamide; conditions: ATCC 10536, 18 h; in short: as §2
[37] = system: Escherichia coli; assay: Antimicrobial activity against Escherichia coli AG100A after 18 hrs by rapid INT colorimetric assay in presence of efflux pump inhibitor phenylalanine arginine
[38] = system: Klebsiella aerogenes; assay: Antimicrobial activity against Enterobacter aerogenes EA27 after 18 hrs by rapid INT colorimetric assay in presence of efflux pump inhibitor phenylalanine arginine; conditions: EA27, 18 h
[39] = system: Pseudomonas aeruginosa; assay: Antimicrobial activity against Pseudomonas aeruginosa PAO1 after 18 hrs by rapid INT colorimetric assay in presence of efflux pump inhibitor phenylalanine arginine; conditions: PAO1, 18 h
[40] = system: Escherichia coli; assay: Antimicrobial activity against tetracycline-resistant Escherichia coli AG102 after 18 hrs by rapid INT colorimetric assay; conditions: AG102, 18 h; in short: as §3
[41] = system: Escherichia coli; assay: Antimicrobial activity against tetracycline-resistant Escherichia coli AG100A after 18 hrs by rapid INT colorimetric assay in presence of efflux pump inhibitor phenylalanine arginine; in short: as §2
[42] = system: Klebsiella pneumoniae; assay: Antimicrobial activity against Klebsiella pneumoniae KP63 after 18 hrs by rapid INT colorimetric assay; conditions: KP63, 18 h; in short: as §1

SMILES: CCn1cc(C(=O)O)c(=O)c2cc(F)c(N3CCNCC3)cc21 [NORFLOXACIN]
- MIC [1]: 32 µg/mL
- MIC [2]: 128 µg/mL (≈ 401 µM)
- MIC [3]: 128 µg/mL
- MIC [4]: 0.25 µg/mL
- MIC [5]: 8 µg/mL
- MIC [6]: 0.12 µg/mL
- MIC [7]: 128 µg/mL (≈ 401 µM)
- MIC [8]: 0.03 µg/mL (≈ 0.0939 µM)
- MIC [9]: 32 µg/mL (≈ 100 µM)
- MIC [10]: 4 µg/mL (≈ 12.5 µM)
- MIC [11]: 256 µg/mL (≈ 802 µM)
- MIC [12]: 8 µg/mL (≈ 25.1 µM)
- MIC [13]: 1 µg/mL (≈ 3.13 µM)
- MIC [14]: 16 µg/mL (≈ 50.1 µM)
- MIC [15]: 0.25 µg/mL (≈ 0.783 µM)
- MIC [16]: > 256 µg/mL
- MIC [17]: 1 µg/mL (≈ 3.13 µM)
- MIC [18]: 0.5 µg/mL
- MIC [19]: 0.06 µg/mL (≈ 0.188 µM)
- MIC [20]: 4 µg/mL
- MIC [21]: 256 µg/mL (≈ 802 µM)
- MIC [22]: 128 µg/mL
- MIC [23]: 8 µg/mL
- MIC [24]: 0.12 µg/mL
- MIC [25]: 0.12 µg/mL (≈ 0.376 µM)
- MIC [26]: 32 µg/mL
- MIC [27]: > 256 µg/mL
- MIC [28]: 32 µg/mL
- MIC [29]: 64 µg/mL (≈ 200 µM)
- MIC [30]: 0.12 µg/mL (≈ 0.376 µM)
- MIC [31]: 0.25 µg/mL
- MIC [32]: 64 µg/mL (≈ 200 µM)
- MIC [33]: 2 µg/mL
- MIC [34]: 64 µg/mL
- MIC [35]: 2 µg/mL (≈ 6.26 µM)
- MIC [36]: 0.03 µg/mL
- MIC [37]: 0.007 µg/mL
- MIC [38]: 128 µg/mL
- MIC [39]: 1 µg/mL
- MIC [40]: 1 µg/mL (≈ 3.13 µM)
- MIC [41]: 0.25 µg/mL
- MIC [42]: 16 µg/mL (≈ 50.1 µM)

SMILES: N=C(N)NCCC[C@H](NC(=O)[C@@H](N)Cc1ccccc1)C(=O)Nc1ccc2ccccc2c1 [PABETAN] (H-Phe-Arg-βNA)
- MIC [2]: > 256 µg/mL
- MIC [7]: > 256 µg/mL
- MIC [8]: 64 µg/mL (≈ 143 µM)
- MIC [9]: > 256 µg/mL
- MIC [10]: > 256 µg/mL
- MIC [11]: > 256 µg/mL
- MIC [12]: > 256 µg/mL
- MIC [13]: 256 µg/mL (≈ 573 µM)
- MIC [14]: > 256 µg/mL
- MIC [15]: > 256 µg/mL
- MIC [17]: > 256 µg/mL
- MIC [19]: > 256 µg/mL
- MIC [21]: > 256 µg/mL
- MIC [25]: > 256 µg/mL
- MIC [27]: > 256 µg/mL
- MIC [29]: > 256 µg/mL
- MIC [30]: > 256 µg/mL
- MIC [32]: > 256 µg/mL
- MIC [35]: > 256 µg/mL
- MIC [40]: > 256 µg/mL
- MIC [42]: > 256 µg/mL

From ChEMBL document CHEMBL1255429, “Efflux pumps are involved in the defense of Gram-negative bacteria against the natural products isobavachalcone and diospyrone” (2010)
